Experimental findings from ChEMBL document CHEMBL1137528, “Preparation of tetrahydroimidazo[2,1-a]isoquinolines and their use as inhibitors of gastric acid secretion” (Bioorg Med Chem, 2007) are described below.

The nature of data set [1]: Inhibition of H+/K+ ATPase in hog gastric mucosa. Format: tissue-based, Sus scrofa. The essentials:
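Hog gastric H+/K+-ATPase (0.5–1 µg/100 µl), nigericin 1:1 with enzyme. Buffer 4 mM Pipes/8 mM Tris pH 7.4, 0.25 M sucrose, 1 mM MgCl2, 1 mM KCl as stimulant. Compounds 1e-4 to 1e-9 M final from DMSO stocks. Started with 1 mM Na-ATP, 30 min at room temperature. Phosphate read by malachite green at 680 nm; sigmoidal fit gives IC50.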

Another data set relates to Gastric gland. Kind of data set: Effect on acid secretion in rabbit intact gastric glands assessed as inhibition of [14C][…] accumulation. The conditions noted are these: Oryctolagus cuniculus. Type of data set: functional, tissue-based. In short, it runs like this:
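Glands stimulated with 1 mM dibutyryl cAMP with or without inhibitor (3 nM–100 µM). Stopped by centrifugation, 10 s at 20,000g. 14C-aminopyrine radioactivity measured in supernatant and in NaOH-dissolved pellet. Accumulation taken from the pellet/supernatant ratio, normalized to gland wet/dry weight. IC50 obtained by fitting the expected inhibition equation.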

Data set [2] can be described thus: Dissociation constant, pKa of the compound. Format: physicochemical. The essentials:
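Potentiometric co-solvent titration in 0.15 mol/l KCl over pH 2.0–11.0 at 25 °C. Methanol used as co-solvent in varying portions, with 0.5 mol/l KOH and HCl as titrants.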

Data set [3] in a line: Distribution coefficient, log D at pH 7.4. Type of data set: physicochemical. The settings on record: octanol/water. In short, it runs like this:
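Potentiometric titration, pH 2.0–11.0, 25 °C, in 0.15 mol/l KCl mixed with water-saturated 1-octanol in varying octanol portions. Titrants were 0.5 mol/l KOH and HCl. Distribution coefficients between 1-octanol and aqueous KCl were derived from these titrations.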

One may read the IC50 as the midpoint of a concentration-inhibition curve. Usually pKa stands for the pH at which an ionisable group is half protonated. Read a low pKa as a stronger acid or weaker base. A word on the logD: it is lipophilicity at a set pH, counting ionised and neutral species. As for `COCCNC(=O)c1cn2c(C)c(C)nc2c2c1CCC(c1ccccc1)C2` (configuration not stated), in data set [1], the “Log IC50” value is -4.9. Also, in the data set with Gastric gland, the IC50 was 1260 nM. In addition, in data set [2], the pKa turned out to be 7.22. This compound also showed a logD in data set [3] of 3.31.
For `Cc1cn2cc(C(=O)N(C)C)c3c(c2n1)CC(c1ccccc1)CC3` (configuration not stated), the “Log IC50” value in data set [1] is on record as -4.8. Besides, the IC50 in the data set on Gastric gland was 7940 nM. In addition, in data set [2], the pKa came out at 6.67. The logD in data set [3] is 2.77.
For `COCc1cn2c(C)c(C)nc2c2c1CCC(c1ccccc1)C2` (configuration not stated) the same measures were -6.3, 2000 nM, 7.79 and 3.93.
For `Cc1cn2ccc3c(c2n1)CC(c1ccccc1)CC3` (configuration not stated) the same measures were -5.1, 7940 nM, 7.63 and 3.81.
Taken in the same sequence, the figures for `Cc1nc2c3c(c(C(=O)N(C)C)cn2c1CO)CCC(c1ccccc1)C3` (configuration not stated) were -5.5, 10000 nM, 6.32 and 2.23.
With `Cc1nc2c3c(c(C(=O)N(C)C)cn2c1C)CCC(c1ccccc1)C3` (configuration not stated), in data set [1], the “Log IC50” value is -6. Moreover, in the data set on Gastric gland, the IC50 is 398 nM. Moreover, the pKa in data set [2] was 7.16. Further, the logD in data set [3] was determined as 2.9.
In the case of `Cc1nc2c3c(ccn2c1CC#N)CCC(c1ccccc1)O3` (configuration not stated), in data set [1], the “Log IC50” value is given as -7. For the same compound, the IC50 with Gastric gland is 63.1 nM.
On to `Cc1nc2c3c(c(C(N)=O)cn2c1C)CCC(c1ccccc1)C3` (configuration not stated), for which, in data set [1], the “Log IC50” value is recorded as -5.9. For the same compound, the IC50 in the data set with Gastric gland was 2000 nM. In addition, the pKa in data set [2] came out at 7.26. In addition, the logD in data set [3] amounted to 3.21.
Regarding `CNC(=O)c1cn2c(C)c(C)nc2c2c1CCC(c1ccccc1)C2` (configuration not stated), in data set [1], the “Log IC50” value was -6.2. Further, the IC50 in the data set on Gastric gland is 1000 nM.
As for `Cc1nc2c3c(c(C(=O)NCCO)cn2c1C)CCC(c1ccccc1)C3` (configuration not stated), the “Log IC50” value in data set [1] is listed as -5.9. Besides, the IC50 in the data set on Gastric gland is 10000 nM. Further, in data set [2], the pKa was 7.22. This compound came in with a logD in data set [3] of 2.81.
As to `Cc1nc2c3c(c(C(=O)N4CCCC4)cn2c1C)CCC(c1ccccc1)C3` (configuration not stated), the “Log IC50” value in data set [1] is -5.9. Further, the IC50 with Gastric gland was 316 nM. In addition, the pKa in data set [2] was determined as 7.2. The compound also gave a logD in data set [3] of 3.37.
For `Cc1nc2c3c(c(C(=O)N4CCOCC4)cn2c1C)CCC(c1ccccc1)C3` (configuration not stated) the same measures were -5, 6310 nM, 7.05 and 2.76.
Taken in the same sequence, the figures for `Cc1nc2c3c(c(C(=O)N(C)C)cn2c1Br)CCC(c1ccccc1)C3` (configuration not stated) were -4.9, 10000 nM, 5.11 and 3.8.
Taken in the same sequence, the figures for `Cc1nc2c3c(ccn2c1C)CCC(c1ccccc1)C3` (configuration not stated) were -6.6, 794 nM, 8.05 and 3.9.
